Where only a bound is given, the exact number is not on record here.

The values that follow come from ChEMBL document CHEMBL1132157 (J Med Chem, 1999).

For test [1], the target named is T1, 5-hydroxytryptamine receptor 1B (Homo sapiens, UniProt P28222). Description: Displacement of [3H]5-HT binding to cloned 5-hydroxytryptamine 1B receptor stably expressed in CHO cells. In kind it is cell-based. Summed up: (§1)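 Membranes from thawed CHO cells with human 5-HT1B or 5-HT1D, washed in 50 mM Tris-HCl pH 7.7, preincubated 10 min at 37 °C to remove endogenous 5-HT. Buffer holds 0.1% ascorbate, 10 μM pargyline and 4 mM CaCl2. Uses 2.0 nM [3H]5-HT, 30 min at 37 °C; 10 μM 5-HT defines nonspecific binding. Filtration; IC50 by nonlinear regression; duplicates, 2–5 occasions.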
T1 sequence (P28222 whole entry): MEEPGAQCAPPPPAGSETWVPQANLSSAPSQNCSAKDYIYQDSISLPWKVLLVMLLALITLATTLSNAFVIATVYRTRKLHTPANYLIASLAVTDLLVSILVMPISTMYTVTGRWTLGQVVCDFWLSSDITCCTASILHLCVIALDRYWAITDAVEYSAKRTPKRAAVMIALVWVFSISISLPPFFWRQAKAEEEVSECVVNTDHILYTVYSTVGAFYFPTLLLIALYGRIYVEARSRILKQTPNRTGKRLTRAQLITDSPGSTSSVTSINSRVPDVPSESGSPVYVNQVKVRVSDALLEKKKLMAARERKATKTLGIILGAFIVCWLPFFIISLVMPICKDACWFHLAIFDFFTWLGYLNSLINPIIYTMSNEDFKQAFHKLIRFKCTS
Background: Loss of bound radioactivity is the signal in a displacement assay; it reports binding, not function.

Test [2] has as its target 5-hydroxytryptamine receptor 5A (Homo sapiens, UniProt P47898). Description: Compound was tested for the displacement of [3H]5-HT binding to cloned human 5-hydroxytryptamine 5A receptor stably expressed in CHO cells. In kind it is cell-based.
In test [3] the target is T2, 5-hydroxytryptamine receptor 1D (Homo sapiens, UniProt P28221). The experiment in a line: Agonist-induced [35S]- GTPgammaS binding in CHO cells stably transfected with 5-hydroxytryptamine 1D receptor. The class given is cell-based. A digest of the protocol:
(§2)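 Membranes from thawed CHO cells with human 5-HT1D, prepared in ice-cold 20 mM Hepes/EDTA at pH 7.4, spun at 40000g. Assay buffer: 100 mM NaCl, 10 mM MgCl2, 0.1% ascorbate, 10 μM pargyline. GDP 100 μM plus drug, 20 min at 30 °C, then ice 15 min. Then 100 pM [35S]GTPγS, 30 min at 30 °C, filtration. Emax is taken as % of maximal 5-HT response; duplicates, 2–5 occasions.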

For test [4], the target named is 5-hydroxytryptamine receptor 1E (Homo sapiens, UniProt P28566). The experiment in a line: Compound was tested for the displacement of [3H]5-HT binding to cloned human 5-hydroxytryptamine 1E receptor stably expressed in CHO cells. In kind it is cell-based.
5-hydroxytryptamine receptor 1E, sequence (P28566 whole entry): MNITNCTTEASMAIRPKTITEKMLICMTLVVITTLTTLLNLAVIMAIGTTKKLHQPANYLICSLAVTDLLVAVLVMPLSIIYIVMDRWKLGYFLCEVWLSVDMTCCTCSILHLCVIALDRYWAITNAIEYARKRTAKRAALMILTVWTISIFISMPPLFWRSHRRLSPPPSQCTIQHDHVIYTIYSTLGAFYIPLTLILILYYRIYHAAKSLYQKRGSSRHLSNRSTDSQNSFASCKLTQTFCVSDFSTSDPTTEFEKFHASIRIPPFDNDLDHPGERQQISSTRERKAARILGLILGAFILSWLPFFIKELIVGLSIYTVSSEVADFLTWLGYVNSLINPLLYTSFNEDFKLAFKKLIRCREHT
Test [5] concerns the target T3, 5-hydroxytryptamine receptor 1A (Homo sapiens, UniProt P08908).
T3 sequence (P08908 whole entry): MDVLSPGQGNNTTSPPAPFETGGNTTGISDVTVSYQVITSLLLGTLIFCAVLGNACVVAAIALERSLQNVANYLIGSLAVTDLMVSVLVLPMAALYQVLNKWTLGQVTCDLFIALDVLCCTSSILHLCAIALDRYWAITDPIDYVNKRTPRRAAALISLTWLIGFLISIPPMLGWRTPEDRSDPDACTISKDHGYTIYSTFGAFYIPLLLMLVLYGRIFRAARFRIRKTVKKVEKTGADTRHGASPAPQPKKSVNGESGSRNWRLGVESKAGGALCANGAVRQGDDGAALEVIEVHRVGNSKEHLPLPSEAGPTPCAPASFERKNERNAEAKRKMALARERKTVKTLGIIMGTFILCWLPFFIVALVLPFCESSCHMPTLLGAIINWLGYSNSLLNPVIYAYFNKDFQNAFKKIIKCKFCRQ
Description: Compound was tested for the displacement of [3H]5-HT binding to cloned 5-hydroxytryptamine 1A receptor stably expressed in CHO cells. The class given is cell-based.

Test [6] concerns the target 5-hydroxytryptamine receptor 2A (Homo sapiens, UniProt P28223). Description: Compound was tested for the displacement of [3H]5-HT binding to cloned human 5-hydroxytryptamine 2A receptor stably expressed in CHO cells. In kind it is cell-based.
In test [7] the target is 5-hydroxytryptamine receptor 7 (Rattus norvegicus, UniProt P32305). Description: Compound was tested for the displacement of [3H]5-HT binding to cloned rat 5-hydroxytryptamine 7 receptor stably expressed in CHO cells. The class given is cell-based.
5-hydroxytryptamine receptor 7, sequence (P32305 whole entry): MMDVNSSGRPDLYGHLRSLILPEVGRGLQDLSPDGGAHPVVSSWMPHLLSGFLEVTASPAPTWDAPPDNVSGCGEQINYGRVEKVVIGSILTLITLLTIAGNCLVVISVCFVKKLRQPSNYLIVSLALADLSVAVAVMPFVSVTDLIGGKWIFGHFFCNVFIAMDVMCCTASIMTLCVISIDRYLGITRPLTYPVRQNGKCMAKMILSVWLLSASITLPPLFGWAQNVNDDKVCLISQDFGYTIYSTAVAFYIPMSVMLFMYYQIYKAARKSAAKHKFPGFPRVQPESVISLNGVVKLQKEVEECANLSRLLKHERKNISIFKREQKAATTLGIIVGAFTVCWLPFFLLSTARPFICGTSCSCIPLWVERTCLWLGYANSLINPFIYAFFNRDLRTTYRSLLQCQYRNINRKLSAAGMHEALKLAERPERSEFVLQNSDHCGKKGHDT
Test [8] deals with T4, 5-hydroxytryptamine receptor 1F (Homo sapiens, UniProt P30939).
T4 sequence (P30939 whole entry): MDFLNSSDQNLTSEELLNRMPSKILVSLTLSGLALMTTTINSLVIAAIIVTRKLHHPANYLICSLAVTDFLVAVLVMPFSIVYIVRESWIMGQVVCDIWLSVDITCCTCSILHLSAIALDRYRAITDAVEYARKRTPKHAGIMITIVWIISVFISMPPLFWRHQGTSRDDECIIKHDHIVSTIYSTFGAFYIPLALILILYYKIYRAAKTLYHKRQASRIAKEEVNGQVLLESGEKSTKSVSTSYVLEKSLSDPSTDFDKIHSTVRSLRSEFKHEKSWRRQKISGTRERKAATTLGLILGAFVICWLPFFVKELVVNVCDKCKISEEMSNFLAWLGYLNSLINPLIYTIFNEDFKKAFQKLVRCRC
The experiment in a line: Compound was tested for the displacement of [3H]5-HT binding to cloned human 5-hydroxytryptamine 1F receptor stably expressed in CHO cells. In kind it is cell-based.

For test [9], the target named is 5-hydroxytryptamine receptor 6 (Rattus norvegicus, UniProt P31388). Description: Compound was tested for the displacement of [3H]5-HT binding to cloned rat 5-hydroxytryptamine 6 receptor stably expressed in CHO cells. In kind it is cell-based.
5-hydroxytryptamine receptor 6, sequence (P31388 whole entry): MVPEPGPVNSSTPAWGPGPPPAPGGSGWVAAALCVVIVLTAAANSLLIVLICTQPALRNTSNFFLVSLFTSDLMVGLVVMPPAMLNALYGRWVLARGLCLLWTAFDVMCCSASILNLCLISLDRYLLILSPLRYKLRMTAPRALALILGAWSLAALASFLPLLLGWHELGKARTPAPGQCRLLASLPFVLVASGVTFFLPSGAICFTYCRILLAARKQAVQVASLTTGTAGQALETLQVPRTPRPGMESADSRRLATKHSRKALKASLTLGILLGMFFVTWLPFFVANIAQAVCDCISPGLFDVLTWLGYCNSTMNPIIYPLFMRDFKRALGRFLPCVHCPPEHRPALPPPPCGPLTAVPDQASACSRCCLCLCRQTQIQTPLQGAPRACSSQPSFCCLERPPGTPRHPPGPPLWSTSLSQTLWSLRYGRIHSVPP
Test [10] can be described thus: Ratio of IC50 for human 5-HT1B to human 5-HT1D receptors.
Test [11] deals with T2, 5-hydroxytryptamine receptor 1D. The experiment in a line: Maximum stimulation of [35S]GTP-gamma-S, binding in CHO cells expressing human 5-HT-1d relative to 5-HT. The class given is functional, cell-based. Summed up:
as §2
Background: Binding of GTPγS marks nucleotide exchange on a G protein.

Test [12] addresses T1, 5-hydroxytryptamine receptor 1B. The experiment in a line: Binding affinity at cloned human 5-hydroxytryptamine 1B receptor stably expressed in CHO cells by [3H]5-HT displacement. In kind it is cell-based.
Test [13] addresses T2, 5-hydroxytryptamine receptor 1D. The experiment in a line: Binding affinity at human cloned 5-hydroxytryptamine 1D receptor stably expressed in CHO cells by [3H]5-HT displacement. In kind it is cell-based. Summed up:
as §1

T2 sequence (P28221 whole entry): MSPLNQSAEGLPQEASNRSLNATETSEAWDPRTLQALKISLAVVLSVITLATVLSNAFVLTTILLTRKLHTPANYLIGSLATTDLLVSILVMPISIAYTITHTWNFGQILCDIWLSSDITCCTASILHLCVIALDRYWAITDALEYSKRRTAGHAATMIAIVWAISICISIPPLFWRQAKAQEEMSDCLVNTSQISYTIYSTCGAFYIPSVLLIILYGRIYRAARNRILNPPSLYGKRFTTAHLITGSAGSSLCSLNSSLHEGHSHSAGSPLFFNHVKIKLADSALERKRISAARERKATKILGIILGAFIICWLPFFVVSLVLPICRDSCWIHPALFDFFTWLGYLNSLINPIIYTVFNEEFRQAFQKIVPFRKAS
5-hydroxytryptamine receptor 5A, sequence (P47898 whole entry): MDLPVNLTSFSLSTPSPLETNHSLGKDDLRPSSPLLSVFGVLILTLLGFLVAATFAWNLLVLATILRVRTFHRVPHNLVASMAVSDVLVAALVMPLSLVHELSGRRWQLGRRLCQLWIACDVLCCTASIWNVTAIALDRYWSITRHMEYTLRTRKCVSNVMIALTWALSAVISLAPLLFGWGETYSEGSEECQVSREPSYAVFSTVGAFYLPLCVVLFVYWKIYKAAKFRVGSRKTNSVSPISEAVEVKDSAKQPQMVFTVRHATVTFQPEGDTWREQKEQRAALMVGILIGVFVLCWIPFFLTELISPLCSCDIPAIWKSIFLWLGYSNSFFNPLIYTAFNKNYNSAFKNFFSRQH
5-hydroxytryptamine receptor 2A, sequence (P28223 whole entry): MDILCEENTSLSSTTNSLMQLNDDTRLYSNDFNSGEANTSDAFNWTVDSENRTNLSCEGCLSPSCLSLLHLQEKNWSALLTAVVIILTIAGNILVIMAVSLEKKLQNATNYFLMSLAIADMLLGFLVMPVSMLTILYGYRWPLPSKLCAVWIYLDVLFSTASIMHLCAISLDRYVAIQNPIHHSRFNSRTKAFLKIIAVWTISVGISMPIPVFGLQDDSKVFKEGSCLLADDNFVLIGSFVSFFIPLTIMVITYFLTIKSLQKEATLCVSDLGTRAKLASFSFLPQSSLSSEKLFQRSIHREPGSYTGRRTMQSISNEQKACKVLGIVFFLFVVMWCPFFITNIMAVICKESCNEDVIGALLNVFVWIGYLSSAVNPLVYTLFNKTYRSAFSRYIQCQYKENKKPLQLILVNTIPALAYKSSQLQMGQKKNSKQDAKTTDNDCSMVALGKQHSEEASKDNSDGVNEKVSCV

On to `OC[C@H](NC1CCN(CCCc2c[nH]c3ccc(-n4cnnc4)cc23)CC1)c1ccc(F)cc1`, for which the half-maximal inhibitory concentration (IC50) in test [1] is 150 nM; in test [2] it was more than 10000 nM; in [4] it was more than 10000 nM; in test [5], 66 nM; in test [6], 1100 nM; in [7], 540 nM. For the same compound, the half-maximal inhibitory concentration (IC50) in [8] and in [9] was more than 10000 nM each time. The compound further displayed a 50% effective concentration (EC50) in test [3] of 0.8 nM. The Selectivity in test [10] was determined as 170.

`C[C@H](Cc1ccccc1)NC1CCN(CCCc2c[nH]c3ccc(-n4cnnc4)cc23)CC1`: the concentration for a half-maximal effect (EC50) in [3] was 6.8 nM. In addition, in test [11], the Efficacy was found to be 71%. Moreover, the IC50 amounted to 170 nM in test [12] and 5.5 nM in test [13]. For the same compound, the Selectivity in test [10] amounted to 31.

Regarding `C[C@@H](NC1CCN(CCCc2c[nH]c3ccc(-n4cnnc4)cc23)CC1)[C@H](O)c1ccccc1`, the EC50 in test [3] stood at 15 nM. This compound displayed an Efficacy in test [11] of 76%. Also, the IC50 stood at 200 nM in test [12] and 11 nM in [13]. Besides, the Selectivity in [10] was found to be 18.

In test [3], `NC(=O)OC[C@H](NC1CCN(CCCc2c[nH]c3ccc(-n4cnnc4)cc23)CC1)c1ccccc1` returned a concentration giving a half-maximal response (EC50) of 9.3 nM. In [11], this compound gave an Efficacy of 73%. Moreover, the half-maximal inhibitory concentration (IC50) in test [12] stood at 120 nM; in test [13], 4.7 nM. Also, the Selectivity in test [10] was 26.

For orientation: IC50 means the concentration at which inhibition is half-maximal. Read a low IC50 as greater potency. Usually EC50 stands for the concentration giving half of the maximal effect. Low readings indicate a more potent agent, high ones a less potent agent.
